MC4R antag cAMP: human MC4R antagonism in cAMP assay | P32245 | MC4R-expressing cells, MTII-stimulated cAMP, LANCE TR-FRET | inhibition, % at 6.5 µM | hit rate 0.48% among 360,000 | AID 540295;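 active means inhibition above its plate's cutoff, the mean of tested wells on that plate plus 3 SD, cut at about 29% in these data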;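 further: 0% = Melanotan II alone and 100% = Melanotan II plus saturating MCL0020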
Target sequence (P32245 whole entry, looked up): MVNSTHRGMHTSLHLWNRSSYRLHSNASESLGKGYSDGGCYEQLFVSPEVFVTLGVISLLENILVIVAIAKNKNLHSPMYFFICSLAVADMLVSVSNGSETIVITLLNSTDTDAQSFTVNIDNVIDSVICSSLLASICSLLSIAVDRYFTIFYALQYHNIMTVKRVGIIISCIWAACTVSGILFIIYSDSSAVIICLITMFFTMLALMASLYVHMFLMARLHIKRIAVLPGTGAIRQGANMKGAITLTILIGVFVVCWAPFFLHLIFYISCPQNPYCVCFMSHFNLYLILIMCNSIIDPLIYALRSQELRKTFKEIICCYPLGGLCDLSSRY
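Assay system: U2OS-MC4R stable cell line; Also added: Melanotan II; Technique: Eu-cAMP/anti-cAMP TR-FRET, emission 671 nm; Times: 30-min compound, 1-h challenge, 1-h detection, room temperature.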
Exocytosis inh: blocks lytic granule exocytosis; AID 651702; TALL-104 LAMP-1 surface exposure, flow cytometry; cells stimulated with thapsigargin and PMA; hit rate 0.66% among 360,000; inhibition, % at 10 µM;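 active means inhibition above about 55%, limit read from the data; inconclusive means no clear call, values can overlap the other calls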
HGIII-sPLA2 inh: Blocks human group III sPLA2 activity; Q9NZ20; QFRET BODIPY PC-A2 liposome hydrolysis, fluorescence; inhibition, % at 12.2 µM; hit rate 0.56% among 370,000; AID 743126;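 active means inhibition above mean plus 3 SD of compounds lying within the high and low control bounds, cut at about 19% in these data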;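 further: 0% = median of test compound wells and 100% = no enzyme DMSO wells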
Bfl-1 A1 inh: inhibitors of the anti-apoptotic protein A1, read as caspase activation; hit rate 0.066% among 330,000; AID 2462; MEF A1-2A-BIM cells, Caspase-Glo 3/7 luminescence, 3 h; percent of clofoctol response, vehicle zero; caspase activation, % (concentration not given with the values);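 active means over half of replicate activation scores above 10%, or exactly half above 10 with the replicate mean above 10; inconclusive means replicate mean below 10 yet half the replicates above 10; inactive means over half of replicates below 10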
NTR1 ag: NTR1 (human) agonism; P30989; NTR1-U2OS beta-arrestin-GFP spot imaging, agonist mode; activation, % at 20 µM; hit rate 0.17% among 330,000; AID 493036;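 active means activation at or above 40% of the spot to cytoplasm intensity ratio, with at least 20 cells analyzed; inconclusive means wells under 20 cells, flagged as cytotoxic or low count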;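 further: 0% = DMSO without peptide and 100% = 100 nM NTR1 peptide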
Target sequence (P30989 whole entry, looked up): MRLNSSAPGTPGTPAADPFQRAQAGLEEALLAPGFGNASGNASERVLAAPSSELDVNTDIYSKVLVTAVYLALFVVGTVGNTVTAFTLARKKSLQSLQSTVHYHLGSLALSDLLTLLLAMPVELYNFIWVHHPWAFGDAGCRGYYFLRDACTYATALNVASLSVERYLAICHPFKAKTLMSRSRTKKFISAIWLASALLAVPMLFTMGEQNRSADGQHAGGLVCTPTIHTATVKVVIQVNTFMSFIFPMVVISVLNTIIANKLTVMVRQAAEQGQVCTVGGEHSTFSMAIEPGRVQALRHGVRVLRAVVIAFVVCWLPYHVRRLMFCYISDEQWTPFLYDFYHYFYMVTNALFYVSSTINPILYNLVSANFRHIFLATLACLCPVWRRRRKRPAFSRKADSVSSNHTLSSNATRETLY
MC4R barr agon: activates human MC4R beta-arrestin recruitment. P32245. U2OS MC4R beta-arrestin complementation, luminescence; percent of melanotan II response, DMSO zero. activation, % at 8.9 µM. hit rate 0.98% among 360,000. AID 540308;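 active means activation above a per-plate cutoff, the mean activation of sample wells on that plate plus 3 SD, cut at about 8% in these data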
Exocytosis CP01: lytic granule exocytosis inhibition; inhibition, % at 10 µM; hit rate 11% among 1,500; TALL-104 cells, LAMP-1 externalization, flow cytometry; stimulated with PMA plus thapsigargin; shares compounds with Exocytosis inh; in the data active means inhibition above about 60%;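 further: 0% = stimulated vehicle wells and 100% = unstimulated wells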
sPLA2 confirm: human GIII-sPLA2 inhibition, confirmation; recombinant hGIII-sPLA2, BODIPY PC-A2 QFRET fluorescence; hit rate 34% among 2,000; inhibition, % at 12.2 µM; shares compounds with HGIII-sPLA2 inh;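 active means mean inhibition across triplicates above the hit cutoff set in the earlier primary screen, cut at about 19% in these data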;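 further: 0% = enzyme with DMSO and 100% = DMSO wells lacking enzyme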
BODIPY interf: optically interferes with 535nm fluorescence in sPLA2 counter-screen. AID 743282. BODIPY FL product fluorescence interference, QFRET. shares compounds with HGIII-sPLA2 inh. hit rate 8.5% among 2,000. inhibition, % at 12.2 µM;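 active means average inhibition above the solvent-only control mean plus 3 SD, cut at about 6% in these data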;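 further: 0% = DMSO with substrate plus product and 100% = DMSO with substrate alone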
Starred values were filed as active, the others as inactive; ? = inconclusive; / = no result given. An excerpt weighted towards active compounds, which were near 2.5% of everything screened.

SMILES	MC4R antag cAMP	Exocytosis inh	HGIII-sPLA2 inh	Bfl-1 A1 inh	NTR1 ag	MC4R barr agon	others
CC1OC(OC2CC(O)C3(CO)C4C(O)CC5(C)C(C6=CC(=O)OC6)CCC5(O)C4CCC3(O)C2)C(O)C(O)C1O (stereo not drawn)	13.1	-0.4	27.7*	/	/	16.1*	sPLA2 confirm=3.9;BODIPY interf=-5.6
O=C1CN=C(c2ccc[nH]2)c2cc(Cl)ccc2N1	12.1	8.4	2.9	-0.3	1.0	-0.6
CC[n+]1c(/C=C/N(C)c2ccccc2)sc2ccc(Cl)cc21	-1.7	-2.4	5.6	-0.7	1.5	-1.2
CC(C)Oc1ccc(CCN)cc1Cl	-0.8	4.8	22.5*	-0.5	-0.8	0.1	sPLA2 confirm=4.2;BODIPY interf=-7.2
CCOC(=O)[C@]12Cc3cc(OC)ccc3[C@H]1N(C1CCCCC1)C(=O)c1cc(OC)ccc12	/	63.8*	1.9	/	/	/	Exocytosis CP01=0.0
COC(=O)C1=C(c2cccc(OCc3ccccc3)c2)C[C@@H]2CC[C@H]1N2C(=O)NCCCOC(C)C	-2.3	98.3*	-16.7	-1.9	-0.9	-2.0	Exocytosis CP01=-4.4
CCOP(=O)(OCC)OCC	6.2	-0.5	3.2	-0.3	-1.2	-0.5
Cc1ccc(N=Cc2c(O)n(C)c(=O)n(C)c2=O)cc1	-4.1	-7.4	3.8	-2.1	0.0	-2.2
O=[N+]([O-])c1ccc(N2CCNCC2)cc1N1CCCCCC1	-4.8	1.4	35.7*	0.3	2.8	-1.4	sPLA2 confirm=16.6;BODIPY interf=-12.3
C=CCN1CCc2cccc3c2[C@H]1Cc1ccc(O)c(O)c1-3	-10.6	83.6*	9.4	0.6	4.3	-0.3	Exocytosis CP01=26.9
CCOC(=O)[C@]12Cc3cc(C)ccc3[C@H]1N(C1CCCCC1)C(=O)c1cc(OC)ccc12	/	84.4*	5.3	/	/	/	Exocytosis CP01=3.8
CCCCc1ccc2[nH]cc(CCN)c2c1	1.8	-1.3	30.0*	-1.3	1.0	4.9	sPLA2 confirm=7.7;BODIPY interf=-14.4
COc1cc2c(c(OC)c1O)-c1ccc(OC)c(=O)cc1C(NC(=O)C(F)(F)F)CC2 (stereo not drawn)	-23.4	3.8	6.1	/	/	-0.9
COc1ccc(-c2ccc3c(c2)CN(C(=S)NCCc2ccccc2)Cc2cnnn2-3)cc1	/	-2.8	-4.2	/	/	/
COc1ccc(-n2c(O)c(C=NCc3ccc4c(c3)OCO4)c(=O)[nH]c2=O)cc1	-2.8	-0.5	7.9	1.1	-0.8	-0.3
Cc1cc(-c2cc(C)c(N)c(C)c2)cc(C)c1N	-4.5	-0.7	21.9*	/	/	0.6	sPLA2 confirm=21.6*;BODIPY interf=0.9
COc1ccc(-n2c(/C=C/c3ccc(O)c(OC)c3)nc3ccccc3c2=O)cc1	6.4	57.8*	-25.6	1.3	11.4	1.9	Exocytosis CP01=-3.5
COc1ccc(Br)cc1CNCCc1ccc2c(c1)OCO2	-3.3	58.9*	-9.0	0.6	1.3	-3.7	Exocytosis CP01=-3.7
CN=C1CN=C(c2ccc[nH]2)c2cc(Cl)ccc2N1	/	/	19.4*	/	/	/	sPLA2 confirm=7.6;BODIPY interf=1.2
CCOC(=O)c1sc(/N=C/c2c(O)n(-c3ccccc3)c(=O)[nH]c2=O)c(C#N)c1C	-5.2	0.1	-9.8	0.1	-1.6	0.4
COc1ccc(-n2c(/C=C/c3ccc(O)cc3)nc3ccccc3c2=O)cc1	7.1	3.6	-31.8	-0.5	10.6	0.9
CCOc1ccc(N2C(=O)CC(=O)NC2=O)cc1	14.1	-6.9	-7.7	0.5	0.7	0.7
Nc1c(C(=O)NCc2ccco2)c2nc3ccccc3nc2n1Cc1ccccc1	-8.4	21.7	-17.1	-0.7	1.5	0.1
O=[N+]([O-])c1ccc(NCCO)c2ncccc12	-9.4	-9.9	21.6*	0.3	-1.3	-1.6	sPLA2 confirm=4.3;BODIPY interf=-1.5
COc1ccc(CCN)cc1O	5.2	-2.6	-2.4	1.1	-1.4	-0.1
SMILES	MC4R antag cAMP	Exocytosis inh	HGIII-sPLA2 inh	Bfl-1 A1 inh	NTR1 ag	MC4R barr agon	others
CCOC(=O)c1c(/N=C/c2c(O)n(-c3cccc(C)c3)c(=O)[nH]c2=O)sc2c1CCCC2	2.1	1.0	20.4*	1.5	2.7	0.9	sPLA2 confirm=12.9;BODIPY interf=-3.5
CCOc1ccc(N)cc1	8.0	101.3*	5.5	/	/	-0.2	Exocytosis CP01=-12.2
COc1ccc(Cn2c(N)c(C(=O)NCc3ccco3)c3nc4ccccc4nc32)cc1	6.3	58.6*	-16.3	0.1	5.3	-0.4	Exocytosis CP01=18.5
COc1cc(C=NNC(=S)Nc2ccc(S(=O)(=O)N3CCCCC3)cc2)cc(OC)c1OC	2.9	0.5	12.1	/	/	-2.1
CC(=Nc1ccccc1N)c1c(O)n(C)c(=O)n(C)c1=O	0.3	-3.8	20.2*	0.8	-1.0	0.5	sPLA2 confirm=6.3;BODIPY interf=-6.0
C[C@@]12N[C@@H](Cc3ccccc31)c1ccccc12	9.9	-3.7	2.5	0.6	-2.9	-0.4
Cc1cccc(C)c1-n1nnnc1C(CCc1ccccc1)N1CCC(n2c(=O)[nH]c3ccccc32)CC1 (stereo not drawn)	/	90.6*	10.7	/	/	/	Exocytosis CP01=95.4*
CCOc1cccc(CNCCc2c(C)[nH]c3ccc(OC(F)(F)F)cc23)c1O	8.5	78.4*	-25.3	-0.2	35.7	16.9*	Exocytosis CP01=82.6*
CS(=O)(=O)c1ccc(C2=C(CNC(=O)c3cccs3)[C@H]3CC[C@@H](C2)N3CCOc2ccccc2)cc1	0.2	1.5	-4.4	/	/	-0.1
CCCC(=O)NC(Oc1ccc(OC)cc1)C(Cl)(Cl)Cl (stereo not drawn)	2.2	-3.2	1.0	-0.3	-3.3	-0.7
CCOC(=O)NC1CCc2cc(OC)c(OC)c(OC)c2-c2ccc(OC)c(=O)cc21 (stereo not drawn)	-23.7	-1.7	-5.3	/	/	-1.4
COc1cc(CNCCc2ccc3c(c2)OCO3)cc(OC)c1OC	17.1	7.7	-4.8	-0.9	-1.1	0.1
CCOc1ccc(NC2=NCCCS2)cc1	3.6	?	6.2	1.0	0.3	-2.0
CCCC(=O)NC(Oc1ccc(Cl)cc1Cl)C(Cl)(Cl)Cl (stereo not drawn)	-4.9	-3.2	13.5	-0.6	0.5	-0.6
C[C@]12CCC3C(CC[C@H]4C[C@H](O)CC[C@]34C)C1[C@@H](O)[C@@H](O)[C@@H]2O (stereo partly drawn)	2.5	-0.2	-0.5	1.0	3.8	-0.6
COc1ccc(OC)c(C(O)C2CCCCN2)c1 (stereo not drawn)	2.4	2.9	14.9	-0.6	0.0	-0.1
